Data on five molecules can be found in ChEMBL document CHEMBL5329156, “Discovery and development of novel substituted monohydrazides as potent antifungal agents” (RSC Med Chem, 2023).

One may read the MIC as the lowest concentration that inhibits growth of the organism.

Format in all cases: functional
The test system of one assay is Aspergillus nidulans. Kind of assay: Antifungal activity against Aspergillus nidulans ATCC 38163 assessed as fungal growth inhibition by double dilution method.
In assay [1] the test system is Candida albicans. Briefly: Antifungal activity against itraconazole/fluconazole susceptible Candida albicans ATCC MYA-2310 assessed as fungal growth inhibition by double dilution method. In short, it runs like this:
(§1)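 Broth microdilution after CLSI M27-A3/M38-A2 with minor modifications. A single colony was grown overnight in YPD at 35 °C with shaking at 200 rpm. Cells were mixed 1:1 with compound (final 0.06-31.3 µg/mL, from DMSO stocks) and incubated 48 h at 35 °C.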

Assay [2] concerns Candida albicans. Briefly: Antifungal activity against Candida albicans ATCC 10231 assessed as fungal growth inhibition by double dilution method. The essentials:
(§2)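 Broth microdilution after CLSI M27-A3/M38-A2 with minor changes. Single colony grown overnight in YPD at 35 °C, 200 rpm. Compound final range 0.06-31.3 µg/mL; incubated 48 h at 35 °C.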

The subject of assay [3] is Candida albicans. Kind of assay: Antifungal activity against itraconazole/fluconazole susceptible Candida albicans ATCC MYA-2876 assessed as fungal growth inhibition by double dilution method. The essentials: as §1
Assay [4] relates to Candida albicans. Kind of assay: Antifungal activity against itraconazole/fluconazole resistant Candida albicans ATCC MYA-1237 assessed as fungal growth inhibition by double dilution method. The essentials:
as §1

In a further assay the test system is Aspergillus terreus. Briefly: Antifungal activity against Aspergillus terreus ATCC MYA-3633 assessed as fungal growth inhibition by double dilution method.
Another assay concerns Cryptococcus neoformans. Kind of assay: Antifungal activity against Cryptococcus neoformans ATCC MYA-895 assessed as fungal growth inhibition by double dilution method. In short, it runs like this: as §2
Assay [5] has as its system Candida albicans. Kind of assay: Antifungal activity against itraconazole/fluconazole resistant Candida albicans ATCC 90819 assessed as fungal growth inhibition by double dilution method. The essentials:
as §1

Assay [6] deals with [Candida] auris. Briefly: Antifungal activity against Candida auris AR Bank # 0390 assessed as fungal growth inhibition by double dilution method. Conditions: Candidozyma auris. The essentials:
as §2

The subject of assay [7] is Aspergillus fumigatus. Briefly: Antifungal activity against Aspergillus fumigatus NRRL 163 assessed as fungal growth inhibition by double dilution method.
For assay [8], the system named is [Candida] auris. Kind of assay: Antifungal activity against Candida auris AR Bank # 0384 assessed as fungal growth inhibition by double dilution method. Conditions: Candidozyma auris. In short, it runs like this:
as §2

Assay [9] relates to Candida albicans. Kind of assay: Antifungal activity against itraconazole/fluconazole resistant Candida albicans ATCC MYA-1003 assessed as fungal growth inhibition by double dilution method. In short, it runs like this: as §1
Assay [10] has as its system Nakaseomyces glabratus. Briefly: Antifungal activity against Candida glabrata ATCC 2001 assessed as fungal growth inhibition by double dilution method. In short, it runs like this: as §2
Assay [11] deals with Candida albicans. Briefly: Antifungal activity against Candida albicans ATCC 64124 assessed as fungal growth inhibition by double dilution method. In short, it runs like this: as §1
The next assay deals with Aspergillus flavus. Kind of assay: Antifungal activity against Aspergillus flavus ATCC MYA-3631 assessed as fungal growth inhibition by double dilution method.
Assay [12] deals with Nakaseomyces glabratus. Kind of assay: Antifungal activity against Candida glabrata ATCC 22019 assessed as fungal growth inhibition by double dilution method. The essentials: as §2
Assay [13] relates to Aspergillus fumigatus. Briefly: Antifungal activity against Aspergillus fumigatus NRRL 6113 assessed as fungal growth inhibition by double dilution method.
Another assay deals with Pichia kudriavzevii. Briefly: Antifungal activity against Pichia kudriavzevii ATCC 6258 assessed as fungal growth inhibition by double dilution method. In short, it runs like this: as §2
The subject of assay [14] is Aspergillus fumigatus. Briefly: Antifungal activity against Aspergillus fumigatus NRRL 5109 assessed as fungal growth inhibition by double dilution method.

Values after ≈ are worked out from the molar mass of the structure shown. Some results are limits rather than exact numbers.

On to `COc1cccc(NNC(=O)c2ccc(Br)cn2)c1`, for which the minimum inhibitory concentration (MIC) was 3.9 µg/mL (≈ 12.1 µM) in the assay with Aspergillus nidulans; 3.9 µg/mL (≈ 12.1 µM) with Candida albicans [1]; 0.98 µg/mL (≈ 3.04 µM) in the assay with Candida albicans [2]; 0.98 µg/mL (≈ 3.04 µM) with Candida albicans [3]; 0.98 µg/mL (≈ 3.04 µM) in the assay on Candida albicans [4]; 1.95 µg/mL (≈ 6.05 µM) with Aspergillus terreus. Besides, the minimum inhibitory concentration (MIC) in the assay with Cryptococcus neoformans is 0.49 µg/mL (≈ 1.52 µM); in the assay with Candida albicans [5], 1.95 µg/mL (≈ 6.05 µM); in [Candida] auris [6], 1.95 µg/mL (≈ 6.05 µM); in the assay on Aspergillus fumigatus [7], over 31.3 µg/mL; in [Candida] auris [8], 0.98 µg/mL (≈ 3.04 µM); in the assay on Candida albicans [9], 3.9 µg/mL (≈ 12.1 µM). Further, the minimal inhibitory concentration (MIC) in the assay with Nakaseomyces glabratus [10] is 3.9 µg/mL (≈ 12.1 µM); in the assay on Candida albicans [11], 3.9 µg/mL (≈ 12.1 µM); in the assay with Aspergillus flavus, over 31.3 µg/mL; in the assay on Nakaseomyces glabratus [12] it was 1.95 µg/mL (≈ 6.05 µM); in the assay on Aspergillus fumigatus [13] it was over 31.3 µg/mL; in the assay on Pichia kudriavzevii, 0.24 µg/mL (≈ 0.745 µM). Further, in the assay on Aspergillus fumigatus [14], the minimal inhibitory concentration (MIC) was determined as 15.6 µg/mL (≈ 48.4 µM).

For the molecule `COc1ccc(NNC(=O)c2nc(F)ccc2F)cc1`, the minimum inhibitory concentration (MIC) is 1.95 µg/mL (≈ 6.98 µM) in the assay on Aspergillus nidulans; 1.95 µg/mL (≈ 6.98 µM) with Candida albicans [1]; 1.95 µg/mL (≈ 6.98 µM) with Candida albicans [2]; 1.95 µg/mL (≈ 6.98 µM) in the assay on Candida albicans [3]; 0.98 µg/mL (≈ 3.51 µM) in the assay with Candida albicans [4]; 31.3 µg/mL (≈ 112 µM) with Aspergillus terreus. In addition, the MIC in the assay on Cryptococcus neoformans is 0.98 µg/mL (≈ 3.51 µM); in the assay with Candida albicans [5], 1.95 µg/mL (≈ 6.98 µM); in [Candida] auris [6] it was 0.98 µg/mL (≈ 3.51 µM); in the assay on Aspergillus fumigatus [7] it was 31.3 µg/mL (≈ 112 µM); in [Candida] auris [8] it was 3.9 µg/mL (≈ 14 µM); with Candida albicans [9] it was 0.98 µg/mL (≈ 3.51 µM). In addition, the minimal inhibitory concentration (MIC) with Nakaseomyces glabratus [10] was 7.8 µg/mL (≈ 27.9 µM); in the assay with Candida albicans [11] it was 1.95 µg/mL (≈ 6.98 µM); in the assay on Aspergillus flavus it was over 31.3 µg/mL; in the assay on Nakaseomyces glabratus [12], 7.8 µg/mL (≈ 27.9 µM); with Aspergillus fumigatus [13] it was 31.3 µg/mL (≈ 112 µM); in the assay with Pichia kudriavzevii, 0.98 µg/mL (≈ 3.51 µM). Further, the MIC in the assay on Aspergillus fumigatus [14] worked out at 15.6 µg/mL (≈ 55.9 µM).

`O=C(NNc1cccc(F)c1)c1ccc(Br)cn1`: the minimum inhibitory concentration (MIC) in the assay on Aspergillus nidulans turned out to be 1.95 µg/mL (≈ 6.29 µM); in the assay with Candida albicans [1] it was 3.9 µg/mL (≈ 12.6 µM); with Candida albicans [2], 0.49 µg/mL (≈ 1.58 µM); in the assay with Candida albicans [3], 1.95 µg/mL (≈ 6.29 µM); with Candida albicans [4], 3.9 µg/mL (≈ 12.6 µM); in the assay with Aspergillus terreus it was 0.98 µg/mL (≈ 3.16 µM). Also, the MIC was 0.06 µg/mL (≈ 0.193 µM) in the assay with Cryptococcus neoformans; 3.9 µg/mL (≈ 12.6 µM) with Candida albicans [5]; 1.95 µg/mL (≈ 6.29 µM) in assay [Candida] auris [6]; over 31.3 µg/mL in the assay with Aspergillus fumigatus [7]; 1.95 µg/mL (≈ 6.29 µM) in assay [Candida] auris [8]; 0.98 µg/mL (≈ 3.16 µM) in the assay with Candida albicans [9]. Further, the minimal inhibitory concentration (MIC) in the assay on Nakaseomyces glabratus [10] is over 31.3 µg/mL; with Candida albicans [11], 0.49 µg/mL (≈ 1.58 µM); in the assay on Aspergillus flavus, 15.6 µg/mL (≈ 50.3 µM); with Nakaseomyces glabratus [12], 7.8 µg/mL (≈ 25.2 µM); with Aspergillus fumigatus [13], over 31.3 µg/mL; in the assay with Pichia kudriavzevii, 0.24 µg/mL (≈ 0.774 µM). The MIC with Aspergillus fumigatus [14] is over 31.3 µg/mL.

Regarding `COc1cccc(NNC(=O)c2cccc(F)n2)c1`, the minimum inhibitory concentration (MIC) in the assay on Aspergillus nidulans came out at 1.95 µg/mL (≈ 7.46 µM); in the assay on Candida albicans [1] it was 1.95 µg/mL (≈ 7.46 µM); in the assay with Candida albicans [2], 0.98 µg/mL (≈ 3.75 µM); in the assay with Candida albicans [3] it was 0.49 µg/mL (≈ 1.88 µM); in the assay with Candida albicans [4], 1.95 µg/mL (≈ 7.46 µM); with Aspergillus terreus, 3.9 µg/mL (≈ 14.9 µM). Also, the minimal inhibitory concentration (MIC) in the assay on Cryptococcus neoformans was found to be 0.49 µg/mL (≈ 1.88 µM); with Candida albicans [5], 3.9 µg/mL (≈ 14.9 µM); in [Candida] auris [6], 0.98 µg/mL (≈ 3.75 µM); in the assay on Aspergillus fumigatus [7] it was 15.6 µg/mL (≈ 59.7 µM); in [Candida] auris [8], 1.95 µg/mL (≈ 7.46 µM); in the assay with Candida albicans [9], 0.98 µg/mL (≈ 3.75 µM). The MIC in the assay on Nakaseomyces glabratus [10] was 15.6 µg/mL (≈ 59.7 µM); with Candida albicans [11], 0.98 µg/mL (≈ 3.75 µM); in the assay on Aspergillus flavus, over 31.3 µg/mL; with Nakaseomyces glabratus [12], 3.9 µg/mL (≈ 14.9 µM); in the assay with Aspergillus fumigatus [13], over 31.3 µg/mL; in the assay on Pichia kudriavzevii, 0.24 µg/mL (≈ 0.919 µM). Besides, the MIC with Aspergillus fumigatus [14] amounted to 7.8 µg/mL (≈ 29.9 µM).

Regarding `O=C(NNc1cccc(F)c1)c1ccc(F)cc1F`, the MIC with Aspergillus nidulans amounted to 3.9 µg/mL (≈ 14.6 µM); in the assay with Candida albicans [1] it was 3.9 µg/mL (≈ 14.6 µM); with Candida albicans [2], 0.24 µg/mL (≈ 0.902 µM); in the assay on Candida albicans [3] it was 3.9 µg/mL (≈ 14.6 µM); with Candida albicans [4], 0.98 µg/mL (≈ 3.68 µM); in the assay with Aspergillus terreus it was 1.95 µg/mL (≈ 7.32 µM). Moreover, the MIC is 1.95 µg/mL (≈ 7.32 µM) in the assay on Cryptococcus neoformans; 7.8 µg/mL (≈ 29.3 µM) in the assay on Candida albicans [5]; 0.24 µg/mL (≈ 0.902 µM) in [Candida] auris [6]; over 31.3 µg/mL in the assay with Aspergillus fumigatus [7]; 1.95 µg/mL (≈ 7.32 µM) in [Candida] auris [8]; 1.95 µg/mL (≈ 7.32 µM) with Candida albicans [9]. In addition, the minimum inhibitory concentration (MIC) is 7.8 µg/mL (≈ 29.3 µM) in the assay on Nakaseomyces glabratus [10]; 1.95 µg/mL (≈ 7.32 µM) in the assay on Candida albicans [11]; over 31.3 µg/mL with Aspergillus flavus; 3.9 µg/mL (≈ 14.6 µM) with Nakaseomyces glabratus [12]; over 31.3 µg/mL with Aspergillus fumigatus [13]; 1.95 µg/mL (≈ 7.32 µM) in the assay with Pichia kudriavzevii. In the assay on Aspergillus fumigatus [14], the MIC is over 31.3 µg/mL.
